The values below come from ChEMBL document CHEMBL1133666, “Esterase-sensitive nitric oxide donors of the diazeniumdiolate family: in vitro antileukemic activity” (J Med Chem, 2000).

pIC50: −log10 of the molar value.

The test system of experiment [1] is U-937. The experiment in a line: Inhibitory activity towards U937 cells at 72 hours. Conditions: Homo sapiens, U-937, 72 h. Format: functional, cell-based. In short, it runs like this: (§1)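 Leukemia cells seeded at 150 000 cells/mL in RPMI-1640 with 10% FBS, 37 °C, 5% CO₂, 1 mL per well. NO donors added at culture initiation. Cells harvested at 72 h and washed twice in PBS. Viable cells counted by Trypan blue exclusion. IC50 calculated from the concentration–growth curve. Means ± SEM of at least three separate experiments.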

Experiment [2] deals with HL-60. The experiment in a line: Inhibitory activity towards HL-60 cells at 72 hours. The format is functional, cell-based. Particulars: Homo sapiens, HL-60, 72 h. In short, it runs like this:
as §1

Experiment [3] deals with U-937. Put plainly: Within 24 hr at initial concentrations of 50 uM, apoptosis induction was evaluated in U937 cells. The format is functional. In short, it runs like this:
(§2)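 Cells grown at 150 000 cells/mL in RPMI-1640 with 10% FBS, 37 °C, 5% CO₂, with compound added at culture start and read at 24 h. Cells washed in PBS and lysed in 0.2% NP40/5% BSA in PBS with propidium iodide and RNase A. Flow cytometry scored the low-DNA-content (apoptotic) fraction as percent of cells. Means ± SEM of ≥3 experiments.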

Experiment [4] concerns HL-60. Put plainly: Within 24 hr at initial concentrations of 50 uM, apoptosis induction was evaluated in HL-60 cells. Format: functional. An outline of the steps: as §2
Experiment [5] concerns HL-60. The experiment in a line: Inhibitory activity towards HL-60 cells at concentration of 100 uM. The format is functional. Conditions: Homo sapiens. An outline of the steps: as §1
Experiment [6] concerns U-937. Put plainly: Inhibitory activity towards U937 cells at concentration of 100 uM. The format is functional. Conditions: Homo sapiens. In short, it runs like this:
as §1

As to `CC(=O)OCO/N=[N+](\[O-])N1CCCC1`, the pIC50 (as a rule, −log10 of the IC50, conventionally taken in molar units) in the experiment on U-937 [1] is 4.28; in the experiment on HL-60 [2] it was 5.19. The values for the Apoptosis induction with U-937 [3] and with HL-60 [4] were 40% and 57%, respectively.
Consider `CCN(CC)/[N+]([O-])=N/OCOC(C)=O`, for which the pIC50 in the experiment with U-937 [1] was 4.28; in the experiment on HL-60 [2], 5.08. Also, the Apoptosis induction is recorded as 35% with U-937 [3] and 50% in the experiment on HL-60 [4].
As for `CCN(CC)/[N+]([O-])=N/O`, the negative-log IC50 (pIC50) in the experiment on HL-60 [2] was below 3.22.
As for `[O-]/[N+](=N\O)N1CCCC1`, in the experiment with HL-60 [2], the pIC50 is below 3.22.
`CCN(CC)/[N+]([O-])=N/OCCSC(C)=O`: the inhibition (in general, the percentage by which the read-out fell short of the control) at 100 µM was determined as 90% in the experiment with HL-60 [5] and 48% in the experiment on U-937 [6].
